Assay outcomes from PubChem.
eIF4H inh – human eIF4H binding inhibitors, primary screen, translation initiation inhibitor project, biochemical, uHTS, fluorescence polarization; Eukaryotic translation initiation factor 4H (Homo sapiens), Q15056; eIF4H fluorescence polarization binding assay; inhibition, % at 35 µM; hit rate 0.94% among 290,000; AID 2012, 2009;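 note: calls also rest on retests at 20 µM and on dose response follow-up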
PABP1 MLLE inh – inhibitors of PABP1 MLLE–PAM2 peptide binding, primary screen, biochemical, fluorescence polarization, FITC-PAM2, GST-MLLE; inhibition, % at 20 µM; hit rate 0.36% among 360,000; AID 588489, 2011; in the data active = inhibition above about 35%, passing the limit was not always enough;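 note: plate controls were DMSO wells with GST-MLLE for no effect and wells lacking GST-MLLE protein for full effect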
Target sequence (P11940 whole entry, looked up): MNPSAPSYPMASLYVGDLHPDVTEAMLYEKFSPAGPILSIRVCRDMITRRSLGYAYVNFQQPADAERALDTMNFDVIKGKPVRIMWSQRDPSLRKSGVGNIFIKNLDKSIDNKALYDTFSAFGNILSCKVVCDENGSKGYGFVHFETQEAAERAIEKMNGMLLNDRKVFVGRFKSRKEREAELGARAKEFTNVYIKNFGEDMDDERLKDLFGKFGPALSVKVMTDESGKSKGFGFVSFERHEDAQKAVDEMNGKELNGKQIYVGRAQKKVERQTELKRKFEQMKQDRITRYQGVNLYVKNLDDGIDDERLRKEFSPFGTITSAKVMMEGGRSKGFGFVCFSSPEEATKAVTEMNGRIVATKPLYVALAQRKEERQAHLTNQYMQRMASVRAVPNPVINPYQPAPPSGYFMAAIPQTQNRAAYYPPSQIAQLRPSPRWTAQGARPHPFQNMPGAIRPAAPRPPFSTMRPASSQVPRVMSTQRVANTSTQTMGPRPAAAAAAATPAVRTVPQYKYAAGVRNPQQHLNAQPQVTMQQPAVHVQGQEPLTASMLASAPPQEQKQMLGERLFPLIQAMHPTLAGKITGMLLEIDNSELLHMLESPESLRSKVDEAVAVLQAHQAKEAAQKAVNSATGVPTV
PABP FP inh – PABP poly(A) RNA binding inhibitors, primary screen, biochemical, fluorescence polarization, uHTS; inhibition, % at 35 µM; hit rate 1% among 290,000; Polyadenylate-binding protein 1 (Homo sapiens), P11940;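 note: calls also rest on retests at 20 µM and on dose response follow-up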
FID counter – compounds displacing fluorescent DNA intercalator, primary screen, artefact control for HCV NS3 helicase inhibitor project, biochemical, FID fluorescence; DNA fluorescent intercalator displacement; inhibition, % at 7.9 µM; hit rate 0.17% among 290,000; in the data active = inhibition above about 37%;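 note: 0% = vehicle and 100% = reference compound; higher means more ethidium bromide displaced from hairpin DNA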
NS3 helicase inh – inhibitors of HCV NS3 helicase, primary screen, biochemical, Cy5 molecular beacon fluorescence | NS3 helicase DNA unwinding | AID 1800, 2009 | inhibition, % at 10.9 µM | hit rate 0.56% among 290,000;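 active = inhibition above the mean of all tested compounds plus 3 SD, set per campaign, cut at about 35% in these data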;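 note: 0% = DMSO wells and 100% = thioflavine S control wells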
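Assay system: hepatitis C virus NS3 helicase domain fragment enzyme. Also added: annealed dual-labelled DNA beacon duplex, ATP-started. Timing: 1 h reaction at 25 °C, ATP-initiated. Technique: Cy5 fluorescence at 0 and 60 min, beacon hairpin quenching. Evaluation: % inhibition of unwinding. Replication: one well per compound.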
HCV core dimer – inhibitors of HCV core protein dimerization, primary screen, biochemical, TR-FRET, high-throughput | hit rate 0.33% among 300,000 | inhibition, % at 5 µM | AID 1899, 2009 | TR-FRET GST/Flag-core106 dimerization, 1536-well;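 active = inhibition above the mean of all tested compounds plus 3 SD, set per screening campaign, cut at about 45% in these data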
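Assay system – GST-tagged and Flag-tagged HCV core protein residues 1-106 · Quantity – core106 proteins, GST 13.5 nM and Flag 17 nM · Benchmarks – unlabelled core106 and no-GST-core106 wells · Read-out basis – percent inhibition of core106 dimerization signal · Detection – time-resolved FRET, ex 340 nm, em 617 and 671 nm · Schedule – 4 h at 22.5 °C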
An asterisk follows results filed as active; u = inconclusive; x = not tested or not shown; + = active, no number. Only some compounds are listed: those with a hit (about 2% of all), similar ones and a draw of the others. Unless noted, the rule behind the calls is not given here.

SMILES	eIF4H inh	PABP1 MLLE inh	PABP FP inh	FID counter	NS3 helicase inh	HCV core dimer
CN1CCc2c(sc3c2C(=O)NC(c2ccccc2)N3)C1 (stereo unspecified)	63*	-48	+	-4	6	-1
O=[N+]([O-])c1ccc(OS(=O)(=O)Cc2ccccc2)cc1	2.5*	7	70*	0	-1	-2
COc1ccc(CN(C)c2ncnc3sccc23)c(OC)c1OC	1	-10	-2	-25	-1	-2
CCOC(=O)C1=C(CSc2nc(-c3ccncc3)ccc2C#N)OC(N)=C(C#N)C1c1ccc(OC)cc1 (stereo unspecified)	122	-18	122	-24	4	36
O=S(=O)(Nc1cccc(-c2cn3cccnc3n2)c1)c1ccc(-c2ccccc2)cc1	-2	4	3	-13	-11	50*
CC(C)c1onc(C(=O)N(C)C2CCCCC2)c1[N+](=O)[O-]	-5	-1	10	-7	-2	1
CC(C)C(N)c1csc(Nc2ccc(S(C)(=O)=O)cc2)n1 (stereo unspecified)	x	22	x	x	x	x
COC(=O)c1c(C)[nH]c(C(=O)COC(=O)CCc2ccc(OC)c(OC)c2)c1C	x	-7	x	x	x	x
C[C@@H]1OC(C2CCCCC2)N(C)[C@H]2C[C@H]3c4[nH]c5ccccc5c4CCN3C[C@@H]12 (stereo partly specified)	x	-6	x	x	x	x
CC(C)Oc1ccc(C(=O)Nc2ccc(N3CCN(C(=O)c4ccco4)CC3)cc2)cc1	0	1	4	-39	0	5
O=C(NC(=S)Nc1cccnc1)c1cc2ccccc2o1	34	41*	-6	-10	19	6
O=C(c1ccccc1)N1CC(COc2ccccc2)OC(c2cccnc2)O1 (stereo unspecified)	63*	-7	77*	-5	-17	3
FC(F)(F)c1ccc2c(c1)N1CCCC1CN2 (stereo unspecified)	18	-48	8	-6	-8	-2
Cc1ccc2cc3c(N)c(C(=O)Nc4c(C)[nH]c(=O)[nH]c4=O)sc3nc2c1	5	-1	81*	-3	7	-27
Cc1n[nH]c(=O)n(N=Cc2c[nH]c3ccccc23)c1=O	x	-4	x	x	x	x
COc1ccc(/C=C/C(=O)OCc2cc(=O)n3c(n2)sc2ccccc23)cc1	-7	17	-2	2	2	17
CCCS(=O)(=O)NC(=O)C1(C)CCCN(C(=O)c2cc(OC)ccc2Br)C1 (stereo unspecified)	x	-7	x	x	x	x
CCOC(=O)c1cc(NC(=O)CNCC(c2ccccc2)N(C)C)cc(C(=O)OCC)c1 (stereo unspecified)	-3	-2	9	38*	-34	-5
Cc1ccc2cc(C)c3nnc(SCC(=O)c4cccs4)n3c2c1C	96*	4	6.4*	-16	6	0
CCOC(=O)NC(=O)/C(C#N)=C/c1ccc(N(C)C)cc1	77	-139	44*	-4	5	-3
CN(C)CCCNC(=O)c1ccc(=O)[nH]n1	91*	-4	84*	0	6	-4
O=C(COC(=O)C1CCCCC1C(=O)N1CCc2ccccc21)NCc1ccco1 (stereo unspecified)	71	-1	10	-22	18	83*
CCOc1ccc(/C=C/C2=Cc3c(sc(NC(=O)CSc4n[nH]c(N)n4)c3C#N)C(C)(C)C2)cc1	u	-53	u	-23	17	72*
Cc1cc(C)nc(SCc2ccc(C(=O)N/N=C/c3cccc(O)c3O)cc2)n1	97*	7	+	-10	31	13
Cc1ccc(F)cc1C(=O)N1CCCC1(C)C(=O)NCC(C)C (stereo unspecified)	x	1	x	x	x	x
SMILES	eIF4H inh	PABP1 MLLE inh	PABP FP inh	FID counter	NS3 helicase inh	HCV core dimer
CCOc1ccc(NCc2cccn2-c2nnc(N3CCC(C(=O)NCCCN4CCCCC4CC)CC3)s2)cc1 (stereo unspecified)	0	-30	-5	40*	-83	-14
Cc1ccc(C)n1-c1cccc(C(=O)O)c1	91*	x	77*	x	x	-82
Cc1ccc(N(CCC(=O)N2CCOCC2)S(=O)(=O)c2ccccc2)cc1	x	11	x	x	x	x
COc1ccc(CCn2c(=N)c(C(=O)NCCN3CCOCC3)cc3c(=O)n4cccc(C)c4nc32)cc1OC	-7	4	11	56*	-18	2
CCOC(=O)C1CCN(C(=O)C2CC(=O)N(c3ccc4c(c3)OCCO4)C2)CC1 (stereo unspecified)	19	-2	60*	-21	1	-7
Cc1[nH]n(C(N)=S)c(=O)c1N=Nc1cccc([N+](=O)[O-])c1C	-3	22	-4	-6	15	-21
CCCCNC(=O)COC(=O)c1c2c(nc3ccccc13)CCC2	68*	-17	18*	-23	12	33
COCc1nnc(NC(=O)CCCCCN2C(=O)c3ccccc3C2=O)s1	-2	2	-2	-4	2	6
CCN1C(=O)C(C(=O)c2ccccc2)SC1=S (stereo unspecified)	20	38*	-3	4	7	2
CC12CCC(O)CC1=CCC1C2CCC2(C)C1CCC21CCC(=O)O1 (stereo unspecified)	12*	-4	66*	-20	1	-2
Cn1cc(/C=C(\C#N)C(=O)Nc2ncc(Cc3ccc(Cl)cc3)s2)c2ccccc21	63*	12	+	1	11	7
CC(C)CCNC(=O)C1(c2cccs2)CCOCC1	4	1	-11	-7	4	-2
CCC1c2ccc(C)n2CCN1C(=O)Nc1ccc(F)cc1 (stereo unspecified)	113*	0	109*	4	5	-4
CCN1/C(=C/c2cc[n+](CCCS(=O)(=O)[O-])c3ccccc23)Sc2ccccc21	97*	-162	7	-11	11	-19
O=c1nc(Nc2ccccc2)oc2ccccc12	-5	-15	-7	-1	-1	-1
O=C(O)CCc1cc(I)c(Oc2ccc(O)c(I)c2)c(I)c1	65*	x	50*	x	x	x
COc1ccc(-c2ccc(/C=C3\C(=O)N(c4ccccc4)N=C3c3ccccc3)o2)c([N+](=O)[O-])c1	4	18	-1	0	4	10
COc1ccc(S(=O)(=O)NC(=O)C2(C)CCN2C(=O)CC2CCCC2)cc1 (stereo unspecified)	x	-9	x	x	x	x
CC(=O)c1cccc(NC(=O)CSc2ccc(-c3ccco3)nn2)c1	26	18	14	-21	19	10
COc1ccc(CNC(=O)c2sc(=O)n(Cc3ccccc3OC)c2C)cc1	x	-1	x	x	x	x
COc1ccc2[nH]c3c(=O)n(CCCCC(=O)N4CCC(C(N)=O)CC4)c(=S)[nH]c3c2c1	-2	51*	5	-19	-4	-5
